Results published in ChEMBL document CHEMBL1122149, “Beta-carbolines: synthesis and neurochemical and pharmacological actions on brain benzodiazepine receptors” (J Med Chem, 1982).

These molecules were tested against GABA-A receptor; anion channel (assay: In vitro inhibition of [3H]diazepam binding to benzodiazepine receptor in rat cerebral cortical membrane).
Type: cell membranes

Row | SMILES | Ki [µM]
1 | COC(=O)C1Cc2c([nH]c3ccccc23)C(c2ccccc2)N1 (stereo in doubt; 49) | 54
2 | COc1cc2c(cc1OC)CNCC2 | > 100
3 | CCC1NC(C(=O)OC)Cc2c1[nH]c1ccc(O)cc21 (stereo in doubt; 14a) | > 100
4 | CCC1NC(C(=O)OC)Cc2c1[nH]c1ccc(O)cc21 (stereo in doubt; 14a+14b) | 39
5 | CN1C=Cc2c([nH]c3ccccc23)C1 | > 100
6 | O=C(O)c1cc2c3ccccc3nc-2c[nH]1 | 24
7 | COC(=O)C1=Cc2c([nH]c3ccccc23)C(c2cccnc2)N1 (configuration not stated) | 6.25
8 | COC(=O)C1Cc2c([nH]c3ccccc23)C(CO)N1 (stereo in doubt; 18) | 0.51
9 | O=C(O)c1cnc2ccccc2c1 | > 100
10 | c1ccc2cnccc2c1 [ISOQUINOLINE] | > 100
11 | COC(=O)c1cc2c(cn1)[nH]c1ccccc12 [BETA-CCM] | 0.00105
12 | OCc1cc2c3ccccc3nc-2c[nH]1 | 1.47
13 | C1=Cc2c([nH]c3ccccc23)CN1 | > 100
14 | O=Cc1cnc2ccccc2c1 | > 100
15 | CN(C)CCc1c[nH]c2ccccc12 | > 100
16 | CN(C)CCc1c[nH]c2ccc(O)cc12 [BUFOTENINE] | > 100
17 | COC(=O)C1Cc2c([nH]c3ccc(O)cc23)CN1 (configuration not stated) | 0.573
18 | CCOC(=O)c1cc2c(cn1)[nH]c1ccccc12 | 0.0011
19 | c1ccc2c(c1)[nH]c1cnccc12 [NORHARMANE] | 1.62
20 | CC(O)c1cc2c3ccccc3nc-2c[nH]1 (configuration not stated) | 3.16
21 | O=C(O)C1Cc2c([nH]c3ccccc23)C(c2ccccc2)N1 (configuration not stated) | 6.11
22 | COC(=O)C1CC2=C(C(c3ccccc3)N1)N(C)c1ccccc1C2 (configuration not stated) | > 100
23 | COC(=O)C1Cc2c([nH]c3ccccc23)C(c2ccccc2)N1 (stereo in doubt; 60) | 174

Row | SMILES | Ki [µM]
24 | CCC1NC(C(=O)OC)Cc2c1[nH]c1ccccc21 (configuration not stated) | > 100
25 | COc1ccc2[nH]c3c(c2c1)C=CNC3 | > 500
26 | COC(=O)C1Cc2c([nH]c3ccccc23)C(CO)N1 (stereo in doubt; 17) | 5
27 | O=Cc1cc2c3ccccc3nc-2c[nH]1 | 0.0623
28 | O=Cc1cccnc1 [NICOTINALDEHYDE] | > 100
29 | COC(=O)c1cc2ccccc2cn1 | 13.2
30 | COC(=O)c1cnc2ccccc2c1 | > 100
31 | COC(=O)c1cc2c3ccccc3n(C)c2cn1 | > 50
32 | CCC1NC(C(=O)OC)=Cc2c1n(C)c1ccccc21 (configuration not stated) | > 100
33 | Oc1ccc2[nH]c3c(c2c1)C=CNC3 | > 100
34 | COC(=O)c1cc2c([nH]c3ccccc32)c(-c2ccccc2)n1 | 3.89
35 | CCc1nc(C(=O)OC)cc2c1[nH]c1ccccc12 | 7.54
36 | COC(=O)C1Cc2ccccc2CN1 (configuration not stated) | > 100
37 | O=Cc1ccccn1 [2-PYRIDINECARBOXALDEHYDE] | > 100
38 | Cc1nccc2c1[nH]c1ccccc12 [HARMAN] | 12.4
39 | COC(=O)C(Cc1c[nH]c2ccccc12)N(C)C (configuration not stated) | > 100
40 | O=C(O)C1Cc2ccccc2CN1 (configuration not stated) | > 100
41 | CC(=O)c1ccccn1 | > 100
42 | COC(=O)c1cc2c(cn1)[nH]c1ccc(O)cc12 | 0.00266
43 | CC(=O)c1cc2c3ccccc3nc-2c[nH]1 | 0.058
44 | Oc1cc2c(cc1O)CNCC2 | > 100
45 | CCCOC(=O)c1cc2c(cn1)[nH]c1ccccc12 | 0.001
46 | COC(=O)C1Cc2c([nH]c3ccccc23)C(C)N1 (configuration not stated) | > 50

These molecules were tested against T1, GABA-A receptor; anion channel (Rattus norvegicus) (UniProt O09028+P15431+P18506+P18508+P19969+P20236+P23574+P23576+P28471+P28473+P30191+P62813+P63079+P63138+Q91ZM7+Q9ES14).

Row | SMILES | Hill coefficient
47 | CCOC(=O)c1cc2c(cn1)[nH]c1ccccc12 | 0.74

What follows are molecules tested against T1, GABA-A receptor; anion channel (Rattus norvegicus) (assay: Hill coefficient for inhibition of ~2 nM [3H]diazepam binding to GABA-A benzodiazepine receptor of rat cerebral cortical membrane).
Procedure, shortened: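 Rat cerebral cortex tissue was homogenized in 100 volumes of 50 mM Tris-HCl pH 7.4 and washed three times by centrifugation at 20000g. […] Hill coefficients came from least mean squares regression of the inhibition curves.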

Row | SMILES | Hill coefficient
48 | O=C(O)c1cc2c3ccccc3nc-2c[nH]1 | 0.72
49 | COC(=O)c1cc2c(cn1)[nH]c1ccccc12 [BETA-CCM] | 0.7
50 | OCc1cc2c3ccccc3nc-2c[nH]1 | 0.93
51 | O=Cc1cc2c3ccccc3nc-2c[nH]1 | 0.93
52 | CC(=O)c1cc2c3ccccc3nc-2c[nH]1 | 0.73
